High-throughput results: PubChem, several laboratories
SENP1 inh = human SENP1 catalytic domain inhibitors, primary screen, biochemical, FRET, uHTS | inhibition, % at 10 µM | Sentrin-specific protease 1 (Homo sapiens), Q9P0U3 | recombinant SENP1 catalytic domain, CyPet-SUMO1-YPet FRET cleavage | 0.21% of 360,000 active;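 active = inhibition at least 30% at 10 µM, raw YFP signal under a set limit, fluorescence ratio 0.5 to 1.5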;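 note: 0% = enzyme with DMSO and 100% = no enzyme wells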
Target sequence (Q9P0U3 419-644 limits assumed): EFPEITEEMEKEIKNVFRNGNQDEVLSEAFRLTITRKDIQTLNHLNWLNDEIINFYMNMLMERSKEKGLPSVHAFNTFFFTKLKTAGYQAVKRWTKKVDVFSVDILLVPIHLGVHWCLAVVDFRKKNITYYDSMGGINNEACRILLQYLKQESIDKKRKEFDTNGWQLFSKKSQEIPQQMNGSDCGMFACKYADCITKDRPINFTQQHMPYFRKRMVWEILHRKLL
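Material: hSENP1 catalytic domain, recombinant; medium: Tris pH 8 with BME, BSA, NP40 and catalase; compound: single concentration of 10 µM compound, 0.5% DMSO final; technique: FRET read of cyan and yellow fluorescence; timing: 50 min enzyme reaction, room temperature, light-protected; reagent: SFCypet-SUMO1-SFYpet substrate at 25 nM; control set: no-enzyme low, enzyme-DMSO high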
ATG4B inh = ATG4B protease inhibitors, primary screen, biochemical, fluorescence, uHTS; Cysteine protease ATG4B (Homo sapiens), Q9Y4P1; ATG4B cleavage of LC3-PLA2, NBD-HPC fluorescence, 1 h; inhibition, % at 8.33 µM; 0.51% of 340,000 active; AID 504462, 2011; in the data active = inhibition above about 40%
Target sequence (Q9Y4P1 whole entry, looked up): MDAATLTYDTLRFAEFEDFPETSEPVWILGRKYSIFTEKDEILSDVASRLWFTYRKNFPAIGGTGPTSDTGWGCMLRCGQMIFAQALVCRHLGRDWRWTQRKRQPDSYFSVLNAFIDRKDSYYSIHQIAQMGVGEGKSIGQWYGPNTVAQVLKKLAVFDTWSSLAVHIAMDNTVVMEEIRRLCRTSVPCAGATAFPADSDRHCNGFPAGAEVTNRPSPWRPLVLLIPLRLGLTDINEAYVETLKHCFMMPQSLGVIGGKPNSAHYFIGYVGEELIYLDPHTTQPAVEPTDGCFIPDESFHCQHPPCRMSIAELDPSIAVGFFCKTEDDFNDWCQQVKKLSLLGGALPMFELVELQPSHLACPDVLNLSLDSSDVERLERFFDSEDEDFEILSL
NadD block = inhibitors of S. aureus NadD, primary screen, biochemical, colorimetric, uHTS; inhibition, % at 20 µM; purified NadD enzyme, colorimetric absorbance read-out; 0.78% of 360,000 active; Nicotinate-nucleotide adenylyltransferase NadD (Staphylococcus aureus N315); in the data active = inhibition above about 26%
GRIN3A LBD mod = binders of NR3A ligand-binding domain, primary screen, biophysical, differential scanning fluorimetry, uHTS. 2.5% of 340,000 active. NR3A LBD differential scanning fluorimetry, Tm shift; 0% = protein alone, 100% = glycine-bound protein. AID 1259313, 2017. Tm shift relative to glycine control, % at 25 µM;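 active = melting temperature shift of at least 10% of the positive control shift, at one fixed dose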
UCH37 DUB inh = inhibitors of human UCH37 deubiquitinase, primary screen, biochemical, Ub-AMC cleavage, fluorescence; 0.33% of 330,000 active; inhibition, % (no concentration beside the values); AID 588478, 2011; purified proteasome/UCH37;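 active = mean inhibition over replicate wells above about 20%, limit read from the data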;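 note: 0% = compound-free wells with enzyme and 100% = wells lacking proteasome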
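Reagent: Ub-AMC substrate; assay system: Proteasome-associated human UCH37 deubiquitinase; controls: no-proteasome and no-compound wells; read-out: % inhibition of Ub-AMC cleavage fluorescence; timing: 30 min preincubation with enzyme, 25 min cleavage at room temperature; signal: AMC fluorescence from Ub-AMC cleavage, excitation 355 nm, emission 460 nm; buffer or medium: Tris-HCl pH 7.4 plus ovalbumin, ATP-MgCl2, DTT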
UCH37 confirm = retest of human UCH37 deubiquitinase inhibitors, confirmation, biochemical, Ub-AMC cleavage rate, fluorescence; shares compounds with UCH37 DUB inh; Proteasome-bound UCH37; inhibition, % at 20 µM; 27% of 480 active;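 active = average inhibition over replicates above about 50%, so the earlier screening hit is confirmed, limit read from the data; inactive = the rest, counted as false positives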;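 note: based on cleavage rate fitted by regression over a 30 min kinetic read; 0% = proteasome plus Ub-AMC and 100% = Ub-AMC without proteasome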
An asterisk follows results filed as active. In the library only some 3.6% were active in any assay of this set; here they are far more common.

COc1ccc2oc(=O)c(C(C)=NNc3nc(-c4cc(C)ccc4C)cs3)cc2c1 was read as UCH37 DUB inh 5.2.
CC(=NNC(=O)c1ccc(CSc2nc(C)cc(C)n2)cc1)c1ccco1 was read as UCH37 DUB inh 2.2.
For Cc1[nH][nH]c(=O)c1C(c1ccc(-c2ccc(Cl)c(C(=O)O)c2)o1)c1c(C)[nH][nH]c1=O the results were SENP1 inh -6.2, ATG4B inh 13.6, NadD block 4.7, GRIN3A LBD mod 2.4, UCH37 DUB inh 30.1* and UCH37 confirm 44.3.
C#CCOCCOCCOCCNc1nc(N2CCN(C(=O)Cn3cc(CCO)nn3)CC2)nc(N2CCN(C(=O)[C@H]([C@@H](C)O)n3cc(CCCCN)nn3)CC2)n1 was read as SENP1 inh 1.8, ATG4B inh -11.0, NadD block -5.5, GRIN3A LBD mod 1.8, UCH37 DUB inh 37.9* and UCH37 confirm 19.3.
Screening CC1(c2ccccc2Cl)NC(=O)N(CC(=O)NCCC2=CCCCC2)C1=O (configuration not stated) returned SENP1 inh -2.9, ATG4B inh -8.5, NadD block -3.0, GRIN3A LBD mod 1.9, UCH37 DUB inh 34.2* and UCH37 confirm 55.8*.
Screening O=C1C(Nc2cccc(O)c2)=C(N2CCCCC2)C(=O)c2ccccc21 returned SENP1 inh -57.4, ATG4B inh 2.3, NadD block -2.0, GRIN3A LBD mod -0.7, UCH37 DUB inh 30.5* and UCH37 confirm 35.2.
Screening O=C(/C=C/c1ccccc1)N/C(=C/c1ccccc1)C(=O)N1CCOCC1 returned SENP1 inh -0.6, ATG4B inh -2.0, NadD block 3.1, GRIN3A LBD mod -0.7, UCH37 DUB inh 44.6* and UCH37 confirm 3.5.
O=S(=O)(c1ccc2ccccc2c1)N1CCN(C(=S)Nc2ccc(F)cc2)CC1 was read as SENP1 inh 0.3, ATG4B inh -8.0, NadD block -0.6, GRIN3A LBD mod 2.7 and UCH37 DUB inh 1.8.
Screening COc1cc(C=Nn2nnnc2Nc2ccccc2)cc(OC)c1OC returned UCH37 DUB inh -1.2.
`Cc1cccc(C(=O)NCC(=O)Nc2ccc(S(=O)(=O)Nc3nc(C)cc(C)n3)cc2)c1` gave SENP1 inh 0.5, ATG4B inh -2.3, NadD block -3.4, GRIN3A LBD mod -3.7 and UCH37 DUB inh 4.9.
For COC(=O)c1ccc(CON=C2CCCc3nonc32)cc1 the results were UCH37 DUB inh 0.3.
CC1=NN(c2ccccc2)C(=O)/C1=C/C=C/C=C/N(C)C was read as SENP1 inh 32.8*, ATG4B inh 9.9, NadD block 5.6, GRIN3A LBD mod -4.0, UCH37 DUB inh 31.9* and UCH37 confirm 30.2.
CC(=O)Nc1ccc(OS(=O)(=O)c2ccccc2C)cc1 was read as SENP1 inh 2.6, ATG4B inh -8.1, NadD block -6.8, GRIN3A LBD mod 0.6 and UCH37 DUB inh 2.9.
For Br/C(C=NNc1nc(N2CCOCC2)nc(N2CCOCC2)n1)=C/c1ccccc1 the results were UCH37 DUB inh 7.4.
`Cc1ccc(C=NNC(=O)c2ccco2)s1` gave UCH37 DUB inh 15.0.
Screening CCN1/C(=C/C=C/c2oc3ccc(-c4ccccc4)cc3[n+]2CC)Oc2ccc(-c3ccccc3)cc21 returned SENP1 inh -30.6, ATG4B inh 37.0, NadD block 43.7*, GRIN3A LBD mod 60.5*, UCH37 DUB inh 35.0* and UCH37 confirm 76.4*.
For COC(=O)C1=C(C(=O)OC)[C@@H]2N(C)c3ccccc3[C@@]23C[C@@H](C(=O)OC)N(C(=O)CC(C)C)C3=N1 the results were SENP1 inh 0.3, ATG4B inh -6.7, NadD block 0.1, GRIN3A LBD mod 2.2, UCH37 DUB inh 42.4* and UCH37 confirm 1.9.
Cc1ccc(/C=N/Nc2nncc(-c3ccccc3)n2)o1 was read as SENP1 inh 2.5, ATG4B inh 1.3, NadD block -2.2 and GRIN3A LBD mod 0.7.
For CCOc1ccccc1NC(=O)CSc1c(C)n[nH]c1C the results were SENP1 inh -0.2, ATG4B inh -11.0, NadD block -3.9, GRIN3A LBD mod -0.4, UCH37 DUB inh 36.4* and UCH37 confirm 8.3.
`CC1(C)Cc2ccccc2C(c2cc3ccccc3oc2=O)=N1` gave SENP1 inh -2.3, ATG4B inh -1.3, NadD block 7.5, GRIN3A LBD mod 0.1, UCH37 DUB inh 35.9* and UCH37 confirm -3.7.
`CCN(CC)c1ccc(C=NN2CCOCC2)cc1` gave UCH37 DUB inh 10.6.
`O=C(Cc1ccc(F)cc1)Nc1nc(-c2ccc(F)c(F)c2)cs1` gave SENP1 inh 1.2, ATG4B inh 1.7, NadD block -4.5, GRIN3A LBD mod -0.7 and UCH37 DUB inh 3.9.
`Cc1[nH]c(=S)[nH]c(=O)c1CCCO` gave SENP1 inh 1.1, ATG4B inh -1.6, NadD block -2.8 and GRIN3A LBD mod -1.4.
O=C(NN=Cc1ccc2c(c1)OCO2)C(O)c1ccccc1 (configuration not stated) was read as UCH37 DUB inh 3.5.
Screening COC(=O)c1cccc(-c2ccc(C(c3c(C)[nH][nH]c3=O)c3c(C)[nH][nH]c3=O)o2)c1 returned SENP1 inh 1.3, ATG4B inh 4.2, NadD block 18.1, GRIN3A LBD mod -3.4, UCH37 DUB inh 39.9* and UCH37 confirm 57.4*.
Screening COc1ccc(NC(=O)CN(c2ccc([N+](=O)[O-])cc2)S(=O)(=O)c2ccccc2)cc1 returned SENP1 inh 3.1, ATG4B inh -8.5, NadD block -4.4, GRIN3A LBD mod 4.1 and UCH37 DUB inh 4.4.
Screening CCCCn1c(=O)c(C(=O)NN=Cc2ccc(F)cc2)c(O)c2ccccc21 returned UCH37 DUB inh -2.8.
Screening CCCC[n+]1ccn(C2=C([O-])c3ccccc3C(=O)/C2=N\S(=O)(=O)c2ccccc2)c1 returned SENP1 inh 2.4, ATG4B inh -15.7, NadD block 1.2, GRIN3A LBD mod 0.2, UCH37 DUB inh 41.0* and UCH37 confirm 31.8.
For CCCCNC(=O)c1onc(CSc2ccc(Cl)cc2)c1C(=O)NCCCC the results were SENP1 inh 2.6, ATG4B inh 0.6, NadD block -9.1, GRIN3A LBD mod -8.3, UCH37 DUB inh 35.6* and UCH37 confirm -4.5.
